Measurements pooled from the literature.
Each line is one published result; the experiments were not run side by side.
Target: Atypical kinase COQ8A, mitochondrial (COQ8A, Homo sapiens, UniProt Q8NI60)

For `O=C(c1ccc(Nc2ncc(Cl)c(-c3cc4ccccc4s3)n2)cc1)N1CCC(N2CCCC2)CC1`, the remaining binding was 78% (binding; competition with immobilised ligand; 1 µM).
`CN(C)c1nccc(-c2cnn3ncccc23)n1` gave a remaining binding of 88% (binding; 1 µM).
With `COc1ncc2cc3ccccc3nc2c1C#N` the remaining binding was 96% (cell-free assay; competition with immobilised ligand; 5 µM).
For `CNC(=O)[C@@H]1CC[C@@H](n2c(-c3ccc4cnccc4c3)nc3ccc(C(=O)NCc4cccc(C(N)=O)c4)cc32)C1`, the remaining binding was 100% (binding; competition with immobilised ligand; 1 µM).
The remaining binding of `CCN1CCN(Cc2ccc(C(=O)Nc3ccc(C)c(Oc4ccc5c(c4)CC(=O)N5)c3)cc2C(F)(F)F)CC1` is reported as 92% (binding; competition with immobilised ligand; 1 µM).
`NS(=O)(=O)c1cc(NC(=O)C2(c3ccccc3Cl)CC2)ccc1Oc1cccc(Cl)c1` gave a remaining binding of 100% (cell-free assay; competition with immobilised ligand; 1 µM).
The remaining binding of `C=CC(=O)N1CCC(C(=O)NCC(=O)N2CCN(c3nc(-c4cnc(N)nc4C(F)F)nc(N4CCOCC4)n3)CC2)CC1` is reported as 78% (binding; competition with immobilised ligand; 1 µM).
The remaining binding of `C[C@H]1CCN(c2nccc(-c3cnn4ncccc34)n2)C1` is reported as 100% (binding; 1 µM).
The remaining binding of `O=C(c1ccc(Nc2ncc(Cl)c(-c3ccc(Cl)s3)n2)cc1)N1CCC(N2CCCC2)CC1` is reported as 100% (binding; competition with immobilised ligand; 1 µM).
With `N[C@H]1CCN(c2nccc(-c3cnn4ncccc34)n2)C1` the remaining binding was 79% (binding; 1 µM).
With `C[C@@H]1CN(c2cc(-c3nn(C)c4ccc(OC5(C)CC5)cc34)ncn2)C[C@H](C)O1` the remaining binding was 100% (cell-free assay; competition with immobilised ligand; 1 µM).
The remaining binding of `C[C@@H]1CN(c2ccc3ncc(-c4ccc5[nH]nc(C6CC6)c5c4)n3n2)C[C@H](C)O1` is reported as 100% (binding; competition with immobilised ligand; 0.5 µM).
The remaining binding of `COc1cnc(Nc2cccc(S(N)(=O)=O)c2)nc1N1CCN(c2ccccc2)C(=O)C1` is reported as 100% (binding; competition with immobilised ligand; 1 µM).
For `Cc1nc(Cc2cccc(C(F)(F)F)c2)sc1-c1ccc(C(N)=O)nc1`, the remaining binding was 62% (cell-free assay; competition with immobilised ligand; 1 µM).
With `CN(C)c1ncc(F)c(-c2cnn3ncccc23)n1` the remaining binding was 96% (binding; 1 µM).
With `O=C(NCc1ncc(C(F)(F)F)cc1Cl)c1ccc2c(c1)C1(CCS(=O)(=O)CC1)[C@@H](C1CC1)N2S(=O)(=O)c1ccc(F)cc1` the remaining binding was 90% (cell-free assay; competition with immobilised ligand; 1 µM).
For `O=C(c1ccc(Nc2nccc(-c3cc4ccccc4s3)n2)cc1)N1CCC(N2CCCC2)CC1`, the remaining binding was 88% (binding; competition with immobilised ligand; 1 µM).
The remaining binding of `O=C(N[C@H]1CCCCC/C=C\C2C[C@@]2(C(=O)O)NC(=O)[C@@H]2C[C@@H](Oc3ccncc3)CN2C1=O)OC1CCCC1` (some centres unmarked) is reported as 90% (binding; competition with immobilised ligand; 1 µM).
`F[C@@H]1CCN(c2nccc(-c3cnn4ncccc34)n2)C1` has a remaining binding of 100% (binding; 1 µM).
The remaining binding of `O=c1nc(-c2ccccn2)sc2ccccc12` is reported as 88% (cell-free assay; competition with immobilised ligand; 1 µM).
`O=C(NCC1CCOCC1)c1n[nH]cc1NC(=O)c1c(F)cccc1F` gave a remaining binding of 86% (binding; competition with immobilised ligand; 1 µM).
For `CN(C)c1nccc(-c2cnc3ncccn23)n1`, the remaining binding was 100% (binding; 1 µM).
With `FC(F)(F)c1ccc2c(c1)nc(-c1cccnc1)n2C1CC1` the remaining binding was 100% (cell-free assay; competition with immobilised ligand; 1 µM).
